Measurements from ChEMBL document CHEMBL3739303, “Targeting the Src Homology 2 (SH2) Domain of Signal Transducer and Activator of Transcription 6 (STAT6) with Cell-Permeable, Phosphatase-Stable Phosphopeptide Mimics Potently Inhibits Tyr641 Phosphorylation and Transcriptional Activity” (J Med Chem, 2015).
Activity calls are given as the source filed them. No cut-off for these calls is given here.

How the values were obtained:
[1] = target: T1, Signal transducer and transcription activator 6 (Mus musculus) (UniProt P52633); test: Inhibition of IL4-induced STAT6 phosphorylation at Y641 in CD4+ T lymphocytes isolated from C57BL/6J mouse preincubated for 2 hrs followed by activation with plate-bound anti-CD3/anti-CD28 and IL4 for 15 mins by Western blot analysis; assay type: cell-based
T1 sequence (whole entry): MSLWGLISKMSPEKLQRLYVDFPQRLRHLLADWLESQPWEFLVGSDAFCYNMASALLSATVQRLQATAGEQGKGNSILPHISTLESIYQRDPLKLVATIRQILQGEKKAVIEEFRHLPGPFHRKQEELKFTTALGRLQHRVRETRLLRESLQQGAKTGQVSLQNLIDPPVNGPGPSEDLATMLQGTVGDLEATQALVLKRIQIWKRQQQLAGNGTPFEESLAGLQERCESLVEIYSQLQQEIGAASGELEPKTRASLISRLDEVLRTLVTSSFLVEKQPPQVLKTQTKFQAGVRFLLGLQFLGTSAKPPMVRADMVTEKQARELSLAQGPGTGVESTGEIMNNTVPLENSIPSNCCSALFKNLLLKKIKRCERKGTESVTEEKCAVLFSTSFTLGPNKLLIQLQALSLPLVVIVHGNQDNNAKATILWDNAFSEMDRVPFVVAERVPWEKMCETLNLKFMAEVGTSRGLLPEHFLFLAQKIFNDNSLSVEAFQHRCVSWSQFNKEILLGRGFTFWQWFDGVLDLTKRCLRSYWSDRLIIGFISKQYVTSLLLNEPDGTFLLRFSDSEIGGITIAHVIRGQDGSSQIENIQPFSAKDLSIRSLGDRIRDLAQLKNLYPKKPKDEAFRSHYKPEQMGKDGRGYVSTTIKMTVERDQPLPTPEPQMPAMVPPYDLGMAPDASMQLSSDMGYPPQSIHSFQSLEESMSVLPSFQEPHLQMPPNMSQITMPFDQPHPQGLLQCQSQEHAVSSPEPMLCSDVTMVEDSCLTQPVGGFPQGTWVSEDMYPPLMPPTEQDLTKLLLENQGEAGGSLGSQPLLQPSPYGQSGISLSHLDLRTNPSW
How it was run: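 CD4+ T cells from C57BL/6J mice, sorted by AutoMACS; activated 15 min with plate-bound anti-CD3 and/or anti-CD28 with IL-2, IL-6 or IL-4; lysed with protease inhibitors plus 10 mM NaF and 1 mM Na3VO4; Bradford-normalised immunoblots for pSTAT1 (Tyr701), pSTAT5 (Tyr694), pSTAT6 (Tyr641) and total STATs.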

[2] = target: T2, Signal transducer and activator of transcription 6 (Homo sapiens) (UniProt P42226); test: Inhibition of IL4-stimulated STAT6 phosphorylation at tyrosine 641 in human Beas-2B cells at 0.025 to 5 uM incubated for 2 hrs followed by stimulation with IL4 for 1 hr by Western blot assay; assay type: cell-based
T2 sequence (whole entry): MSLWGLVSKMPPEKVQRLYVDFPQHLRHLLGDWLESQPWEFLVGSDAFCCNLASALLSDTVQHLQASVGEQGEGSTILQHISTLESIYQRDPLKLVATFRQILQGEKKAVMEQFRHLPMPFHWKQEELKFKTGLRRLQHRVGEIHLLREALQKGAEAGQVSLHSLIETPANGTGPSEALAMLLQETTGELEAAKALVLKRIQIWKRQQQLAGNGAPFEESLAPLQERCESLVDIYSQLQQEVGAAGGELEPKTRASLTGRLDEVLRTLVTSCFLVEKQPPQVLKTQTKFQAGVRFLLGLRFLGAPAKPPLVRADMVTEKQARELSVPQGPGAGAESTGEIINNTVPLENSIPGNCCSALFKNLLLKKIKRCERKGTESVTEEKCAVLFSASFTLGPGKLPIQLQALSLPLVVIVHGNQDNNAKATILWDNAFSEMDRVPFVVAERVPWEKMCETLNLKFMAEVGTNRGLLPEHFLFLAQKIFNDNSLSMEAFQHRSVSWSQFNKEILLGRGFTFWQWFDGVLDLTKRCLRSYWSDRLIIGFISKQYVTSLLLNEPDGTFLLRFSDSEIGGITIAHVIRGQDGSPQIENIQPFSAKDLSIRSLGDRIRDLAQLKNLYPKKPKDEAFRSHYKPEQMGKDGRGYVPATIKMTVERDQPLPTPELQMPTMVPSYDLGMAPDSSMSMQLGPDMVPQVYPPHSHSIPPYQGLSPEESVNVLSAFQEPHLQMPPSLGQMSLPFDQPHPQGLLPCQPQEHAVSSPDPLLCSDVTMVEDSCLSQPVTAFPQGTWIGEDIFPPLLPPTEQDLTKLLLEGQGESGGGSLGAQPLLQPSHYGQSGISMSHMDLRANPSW
How it was run: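 Beas-2B seeded at 3.0 × 10^5 cells/well the day before; prodrugs from DMSO stocks added to final concentrations for 2 h, then IL-4 (2 ng/mL) for 1 h. PBS-washed cells lysed with PMSF, protein by modified Lowry; blots blocked in 3% BSA/TBST, probed for pSTAT6 (Tyr641), stripped and reprobed for total STAT6; ECL on X-ray film.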

inhibition [1]: Active
inhibition [2]: Active
Structure (SMILES): C/C(=C\C(=O)N[C@H](C(=O)N1CCC[C@H]1C(=O)N(C)c1ccccc1)C(C)(C)C)c1ccc(C(F)(F)P(=O)(OCOC(=O)C(C)(C)C)OCOC(=O)C(C)(C)C)cc1
